Here are results for 1 compound from ChEMBL document CHEMBL5715946 (Chem Biol, 2010).

The nature of assay [1]: Upregulation of glutathione S-transferase Y(b) subunit gene expression in serum-deprived neonatal Wistar rat cardiomyocyte at 0.37 uM incubated for 21 hrs by microarray analysis relative to control. The format is functional, Cardiac muscle cell. In outline:
(§1)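 Primary neonatal rat cardiomyocytes, isolated by proteinase digestion with preplating to deplete nonmyocytes, cultured in serum-free medium with or without 0.37 μM compound for 21 hr. Total RNA was recovered and global expression profiled on an Affymetrix GeneChip rat genome U34A array (about 7000 known genes). Change is relative to untreated cells.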

Assay [2] concerns Cardiac muscle cell. Nature of the assay: Cytoprotective activity against DOX-induced neonatal Wistar rat cardiomyocyte death assessed as increase in cell viability at 4.6 to 370 nM preincubated for 3 hrs followed by DOX addition and measured after 18 hrs by WST-8 assay. The format is functional, cell-based. To be noted: dose 4.6-370 nM, time 21.0 hrs. In outline: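 Neonatal rat cardiomyocytes, isolated by proteinase digestion and preplating, pretreated with samples for 3 hr in serum-free medium, then exposed to 200 nM doxorubicin for 18 hr. Viability by WST-8. Mean ± SD, n = 6.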
(In general: Tetrazolium assays rely on reduction of a dye to a coloured formazan, in cell work by metabolically active cells.)

In assay [3] the target is Macrophage migration inhibitory factor (Rattus norvegicus) (UniProt P30904). Kind of assay: Inhibition of recombinant rat MIF expressed in Escherichia coli BL21 (DE3) assessed as reduction in tautomerase activity at 3.75 to 30 uM using L-dopachrome carboxy-methyl ester as substrate by spectrophotometry. To be noted: dose 3.75-30 µM. In outline:
(§2)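 Purified recombinant rat MIF tautomerase assayed with purified L-dopachrome carboxy-methyl ester as substrate in pH 6.0 buffer; rate taken over the initial 30 s. Mean ± SD, n = 4.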

Assay [4] deals with T1, Macrophage migration inhibitory factor (Homo sapiens) (UniProt P14174).
T1 sequence (whole entry): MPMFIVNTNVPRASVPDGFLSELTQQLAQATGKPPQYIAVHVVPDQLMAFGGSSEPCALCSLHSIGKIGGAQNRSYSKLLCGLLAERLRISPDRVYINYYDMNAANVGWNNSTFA
Nature of the assay: Binding affinity to BTZO-12 sensor chip immobilized recombinant human C-terminal His-tagged MIF expressed in Escherichia coli BL21 (DE3) by SPR analysis. Put shortly:
(§3)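 Sensor chip carrying immobilized BTZO-12; MIF (wild type or point mutants) passed over it and specific binding monitored by surface plasmon resonance.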

Assay [5] relates to Cardiac muscle cell. Nature of the assay: Potency index, ratio of trolox MEC1.5 to test compound MEC1.5 for cytoprotective activity against serum deprivation-induced neonatal Wistar rat cardiomyocyte death. The class given is functional.
Assay [6] can be described thus: Upregulation of glutathione S-transferase Yc1 subunit gene expression in serum-deprived neonatal Wistar rat cardiomyocyte at 0.37 uM incubated for 21 hrs by microarray analysis relative to control. The class given is functional, Cardiac muscle cell. Put shortly:
as §1

The subject of assay [7] is Antioxidant response element. Kind of assay: Induction of ARE-mediated GST Ya mRNA expression in MIF siRNA transfected rat H9c2 cells at 3 uM measured after 24 hrs in presence of rat MIF by RT-qPCR analysis. The format is cell-based. Put shortly: (§4)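 H9c2 cells transfected with MIF siRNA or control siRNA (100 nM, Oligofectamine), then treated with 3 μM compound with or without 0.8 μM rMIF for 24 hr. GST Ya and HO-1 mRNA by real-time qPCR; mean ± SD, n = 3. MIF effect on drug efficacy tested by Aspin-Welch test.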
(In qPCR the cycle at which signal appears reflects the starting amount.)

In assay [8] the test system is Antioxidant response element. Nature of the assay: Induction of ARE-mediated HO-1 mRNA expression in MIF siRNA transfected rat H9c2 cells at 3 uM measured after 24 hrs by RT-qPCR analysis. The format is cell-based. Put shortly:
as §4

Assay [9] can be described thus: Upregulation of gamma-glutamylcysteine synthetase gene expression in serum-deprived neonatal Wistar rat cardiomyocyte at 0.37 uM incubated for 21 hrs by microarray analysis relative to control. The class given is functional, Cardiac muscle cell. In outline:
as §1

Assay [10] can be described thus: Reduction in MIF expression in MIF siRNA transfected rat H9c2 cell lysates at 3 uM measured after 24 hrs ELISA relative to control. The class given is functional. Also noted: scale not given: the % may be the effect or the level left. Put shortly: (§5)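 H9c2 cells transfected with 100 nM rat MIF siRNA or negative-control siRNA using Oligofectamine in Opti-MEM, then treated with 3 μM compound for 24 hr. MIF mRNA by real-time qPCR; MIF protein in cell lysate and medium by ELISA. Mean ± SD, n = 3.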

For assay [11], the target named is Macrophage migration inhibitory factor (Rattus norvegicus) (UniProt P30904). Kind of assay: Inhibition of MIF tautomerase activity in rat H9c2 cells at 30 uM using L-dopachrome carboxy-methyl ester as substrate incubated for 6 hrs under serum-free medium by spectrophotometry relative to control. The class given is cell-based. Put shortly:
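H9c2 cells exposed to 30 μM compound for 6 hr; MIF tautomerase activity then measured in cell lysate.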

The target is the same in assay [12]. Kind of assay: Inhibition of recombinant rat MIF expressed in Escherichia coli BL21 (DE3) assessed as reduction in tautomerase activity at 30 uM using L-dopachrome carboxy-methyl ester as substrate by spectrophotometry relative to control. In outline: as §2
Assay [13] can be described thus: Upregulation of NAD(P)H-menadione oxidoreductase gene expression in serum-deprived neonatal Wistar rat cardiomyocyte at 0.37 uM incubated for 21 hrs by microarray analysis relative to control. The class given is functional, Cardiac muscle cell. In outline: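 Primary neonatal rat cardiomyocytes cultured with or without 0.37 μM compound in serum-free medium for 21 hr. Total RNA profiled on the rat genome U34A GeneChip array (about 7000 known genes).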

The subject of assay [14] is Antioxidant response element. Nature of the assay: Induction of ARE activity in serum-deprived neonatal Wistar rat cardiomyocytes assessed as increase in GST Ya mRNA level up to 3 uM measured after 24 hrs by RT-qPCR analysis. The class given is cell-based. Particulars: Cardiomyocyte. Put shortly: (§6)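 Neonatal rat cardiomyocytes exposed to samples or vehicle in M-199 with 1% penicillin-streptomycin, no serum, for 24 hr. GST Ya and HO-1 mRNA measured by real-time qPCR (mean ± SD, n = 3); protein by western blot with β-actin as control.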

Assay [15] is described as follows: Reduction in MIF mRNA expression in rat H9c2 cells transfected with MIF siRNA at 3 uM measured after 24 hrs RT-qPCR analysis relative to control. The class given is functional. Set-up: scale not given: the % may be the effect or the level left. In outline: as §5
For a further assay, the species on record is Homo sapiens. Nature of the assay: Binding affinity to BTZO-12 sensor chip immobilized recombinant human N-terminal His-tagged MIF C59S mutant expressed in Escherichia coli BL21 (DE3) by SPR analysis. Put shortly:
as §3
A general note: In SPR one partner is held on a chip, and binding of the other changes the refractive index at the surface.

Assay [16] concerns Antioxidant response element. Kind of assay: Induction of ARE activity in serum-deprived neonatal Wistar rat cardiomyocytes assessed as increase in HO-1 expression up to 400 nM measured after 24 hrs by Western blot analysis. Particulars: Cardiomyocyte. The class given is cell-based. Put shortly: as §6
Assay [17] addresses Macrophage migration inhibitory factor (Rattus norvegicus) (UniProt P30904). Kind of assay: Induction of MIF-stimulated ARE activity in rat H9c2 cells assessed as increase in GST Ya expression at 3 uM incubated for 24 hrs by RT-qPCR analysis. The format is cell-based.
Assay [18] can be described thus: Upregulation of heme oxygenase-1 gene expression in serum-deprived neonatal Wistar rat cardiomyocyte at 0.37 uM incubated for 21 hrs by microarray analysis relative to control. The class given is functional, Cardiac muscle cell. In outline: as §1
The target of assay [19] is T1, Macrophage migration inhibitory factor (Homo sapiens). Nature of the assay: Binding affinity to BTZO-12 sensor chip immobilized recombinant human N-terminal His-tagged MIF expressed in Escherichia coli BL21 (DE3) by SPR analysis. Put shortly:
as §3

Assay [20] deals with Antioxidant response element. Nature of the assay: Induction of ARE-mediated GST Ya mRNA expression in MIF siRNA transfected rat H9c2 cells at 3 uM measured after 24 hrs by RT-qPCR analysis. The class given is cell-based. Put shortly: as §4
Assay [21] has as its system Antioxidant response element. Kind of assay: Induction of rat ARE activity expressed in rat H9c2 cells assessed as increase in ARE luciferase activity measured after 24 hrs by steady-glo luciferase Assay. The class given is cell-based. In outline: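 H9c2 cells transiently transfected with pGL3-ARE-Luc or pGL3-mARE-Luc, compound exposure 24 hr, luciferase read by Steady-Glo. MEC2.0 is the concentration giving a doubling of luciferase activity. Mean ± SD, n = 4.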

Activity calls are given as the source filed them. The rule behind the calls is not given here.

Sequence of Macrophage migration inhibitory factor (Rattus norvegicus) (P30904 2-115 limits assumed): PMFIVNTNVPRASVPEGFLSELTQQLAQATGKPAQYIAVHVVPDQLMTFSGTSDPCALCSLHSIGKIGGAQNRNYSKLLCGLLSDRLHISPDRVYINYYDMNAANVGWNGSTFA

Regarding `O=c1nc(-c2ccccn2)sc2ccccc12` [BTZO-1], the “fold change (FC)” value in assay [1] is 2.5; in assay [6], 2.1; in assay [9], 2.4; in assay [13], 2.8; in assay [18] it was 2. Also, the outcome (with Cardiac muscle cell [2]; in assay [4]; in [7]; in [14]; in the assay filed under Homo sapiens; in [16]) was Active. Also, the outcome in assay [17] and in assay [19] was Active. For the same compound, the inhibition (commonly the share of the control response that was lost under treatment) in assay [3] is “Active”. Besides, the Ratio in the assay on Cardiac muscle cell [5] is reported as 10000. The result in [8] and in [20] was inactive. Also, the values for the Activity in assay [10], in assay [15] and in assay [21] were approximately 50%, approximately 80% and “Dose-Dependent Effect”, respectively. The inhibition in assay [11] worked out at 20%; in [12] it was 13%. Also, the MEC2 in assay [21] turned out to be 0.82 µM.
